Data as given in ChEMBL document CHEMBL1124370 (1989).
Calls of active or inactive are those of the source. No cut-off for these calls is given here.

How the values were obtained:
[1] = target: Aldo-keto reductase family 1 member B1 (Bos taurus) (UniProt P16116); experiment: Inhibition of aldose reductase in partially purified bovine lens preparation at 10e-6 M.
Method in brief: (§1)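 Aldose reductase partially purified from bovine lens, with the final chromatographic step of the earlier preparation omitted. Assay run in duplicate with test compound at 1 × 10^-6 M or 1 × 10^-7 M. Reported as % inhibition of enzymatic activity.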

[2] = tested on: Rattus norvegicus; experiment: In vivo inhibition of galactitol accumulation in the diaphragm of ratat a dose of 75 mg/kg/day; assay type: functional
[3] = tested on: Rattus norvegicus; experiment: In vivo inhibition of galactitol accumulation in the sciatic nerves of rat at a dose of 25 mg/kg/day; assay type: functional; details: Sciatic nerve
[4] = tested on: Rattus norvegicus; experiment: […] inhibition of sorbitol accumulation in rat sciatic nerves at 10e-5 M concentration; assay type: functional, Sciatic nerve
Method in brief: (§2)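 Sciatic nerves were taken from male Sprague-Dawley rats (200–250 g) after CO2 euthanasia. Nerves were incubated 3 h at 37 °C under 95% air/5% CO2 in Hank's salts buffer, pH 7.4, with 50 mM glucose and (0–5)×10^-5 M compound, in triplicate. Nerve sorbitol was measured spectrofluorometrically in duplicate, and the read-out was % inhibition of sorbitol accumulation.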

[5] = tested on: Rattus norvegicus; experiment: In vivo inhibition of sorbitol accumulation in rat sciatic nerves at 10e-6 M concentration; assay type: functional, Sciatic nerve; method in brief: as §2
[6] = tested on: Rattus norvegicus; experiment: In vivo inhibition of galactitol accumulation in the diaphragm of rat. at a dose of 25 mg/kg/day; NS =not significant; assay type: functional, organism-based
[7] = tested on: Rattus norvegicus; experiment: In vivo inhibition of galactitol accumulation in the sciatic nerves of rat at a dose of 75 mg/kg/day; assay type: functional; details: Sciatic nerve
[8] = target: Aldo-keto reductase family 1 member B1 (Bos taurus) (UniProt P16116); experiment: Inhibition of aldose reductase in partially purified bovine lens preparation at 10e-7 M concentration; method in brief: as §1
[9] = tested on: Rattus norvegicus; experiment: In vivo inhibition of sorbitol accumulation in rat sciatic nerves at 5*10e-5 M concentration; assay type: functional, Sciatic nerve; details: in the assay text read “In vitro” for “In vivo”; method in brief: as §2
[10] = tested on: Rattus norvegicus; experiment: In vivo inhibition of galactitol accumulation in the sciatic nerves of rat at a dose of 100 mg/kg/day; NS=not significant; assay type: functional, organism-based; details: Sciatic nerve
[11] = tested on: Rattus norvegicus; experiment: […] inhibition of sorbitol accumulation in rat sciatic nerves at 10e-6 M concentration; NS=not significant; assay type: functional; details: Sciatic nerve; method in brief: as §2
[12] = tested on: Rattus norvegicus; experiment: In vivo inhibition of galactitol accumulation in the diaphragm of rat at a dose of 100 mg/kg/day; assay type: functional
[13] = tested on: Rattus norvegicus; experiment: In vivo inhibition of galactitol accumulation in the sciatic nerves of rat at a dose of 100 mg/kg/day; assay type: functional; details: Sciatic nerve
[14] = tested on: Rattus norvegicus; experiment: In vivo inhibition of galactitol accumulation in the sciatic nerves of rat at a dose of 26 mg/kg/day; assay type: functional; details: Sciatic nerve
[15] = tested on: Rattus norvegicus; experiment: In vivo inhibition of galactitol accumulation in the diaphragm of rat. at a dose of 100 mg/kg/day; assay type: functional
[16] = tested on: Rattus norvegicus; experiment: […] inhibition of sorbitol accumulation in rat sciatic nerves at 5*10e-6 M concentration; assay type: functional, Sciatic nerve; details: in the assay text read “In vitro” for “In vivo”
Method in brief: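 Sciatic nerves from male Sprague-Dawley rats (200–250 g), removed after CO2 euthanasia, incubated ex vivo for 3 h at 37 °C under 95% air/5% CO2 in Hank's salts buffer, pH 7.4, with 50 mM glucose and 5 × 10^-6 M test compound. Triplicate incubations; nerve sorbitol measured in duplicate by spectrofluorometric assay. Reported as % inhibition of sorbitol accumulation.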

[17] = tested on: Rattus norvegicus; experiment: In vivo inhibition of galactitol accumulation in the diaphragm of rat. at a dose of 26 mg/kg/day; assay type: functional
[18] = tested on: Rattus norvegicus; experiment: In vivo inhibition of galactitol accumulation in the diaphragm of rat at a dose of 4 mg/kg/day; assay type: functional
[19] = tested on: Rattus norvegicus; experiment: In vivo inhibition of galactitol accumulation in the sciatic nerves of rat at a dose of 4 mg/kg/day; assay type: functional; details: Sciatic nerve
[20] = tested on: Rattus norvegicus; experiment: In vivo inhibition of galactitol accumulation in the sciatic nerves of rat at a dose of 46 mg/kg/day; NS=not significant; assay type: functional, organism-based; details: Sciatic nerve
[21] = tested on: Rattus norvegicus; experiment: […] inhibition of sorbitol accumulation in rat sciatic nerves at 10e-5 M concentration; NS=not significant; assay type: functional; details: Sciatic nerve; method in brief: as §2
[22] = tested on: Rattus norvegicus; experiment: In vivo inhibition of galactitol accumulation in the diaphragm of rat at a dose of 46 mg/kg/day; NS =not significant; assay type: functional, organism-based
[23] = target: Aldo-keto reductase family 1 member B1 (Bos taurus) (UniProt P16116); experiment: […] inhibition of aldose reductase in partially purified bovine lens preparation at 10e-6 M concentration
Method in brief: (§3)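 Enzyme partially purified from bovine lens by a published method, with the final chromatographic step omitted. Test compound was added at 1×10^-6 or 1×10^-7 M. Assays were run in duplicate, and the read-out was % inhibition of enzymatic activity.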

[24] = target: Aldo-keto reductase family 1 member B1 (Bos taurus) (UniProt P16116); experiment: […] inhibition of aldose reductase in partially purified bovine lens preparation at 10e-7 M concentration; method in brief: as §3
[25] = tested on: Rattus norvegicus; experiment: In vivo inhibition of galactitol accumulation in the diaphragm of rat. at a dose of 56 mg/kg/day; NS=not significant; assay type: functional, organism-based
[26] = tested on: Rattus norvegicus; experiment: In vivo inhibition of galactitol accumulation in the sciatic nerves of rat at a dose of 56 mg/kg/day; NS=not significant; assay type: functional, organism-based; details: Sciatic nerve
[27] = tested on: Rattus norvegicus; experiment: In vivo inhibition of galactitol accumulation in the diaphragm of rat at a dose of 57 mg/kg/day; assay type: functional
[28] = tested on: Rattus norvegicus; experiment: In vivo inhibition of galactitol accumulation in the diaphragm of rat at a dose of 97 mg/kg/day; assay type: functional
[29] = tested on: Rattus norvegicus; experiment: In vivo inhibition of galactitol accumulation in the sciatic nerves of rat at a dose of 57 mg/kg/day; assay type: functional; details: Sciatic nerve
[30] = tested on: Rattus norvegicus; experiment: In vivo inhibition of galactitol accumulation in the sciatic nerves of rat at a dose of 97 mg/kg/day; assay type: functional; details: Sciatic nerve
[31] = tested on: Rattus norvegicus; experiment: In vivo inhibition of galactitol accumulation in the sciatic nerves of rat at a dose of 48 mg/kg/day; NS=not significant; assay type: functional, organism-based; details: Sciatic nerve
[32] = tested on: Rattus norvegicus; experiment: In vivo inhibition of galactitol accumulation in the diaphragm of rat. at a dose of 48 mg/kg/day; NS =not significant; assay type: functional, organism-based

SMILES	inhibition [1] [%]	inhibition [8] [%]	Inhibition [4] [%]	Inhibition [5] [%]	Inhibition [9] [%]	Inhibition [16] [%]	other results
COc1ccc2c(/C(=N/C#N)N(C)CC(=O)O)cccc2c1C(F)(F)F	81	80	–	–	81	70	inhibition in vivo at 100 mg/kg/day [13]: 61%; inhibition in vivo at 26 mg/kg/day [14]: 30%; inhibition in vivo at 100 mg/kg/day [15]: 72%; inhibition in vivo at 26 mg/kg/day [17]: 44%
COc1ccc2c(C(=O)N(CC(=O)O)C(C)=O)cccc2c1C(F)(F)F	91	61	62	40	–	–	inhibition in vivo at 100 mg/kg/day [13]: 36%; inhibition in vivo at 100 mg/kg/day [12]: 39%
COc1ccc2c(C(=O)N(CC(=O)O)C(=O)OC(C)C)cccc2c1C(F)(F)F	–	35	–	–	–	–	inhibition [20]: inactive; inhibition [21]: inactive; inhibition [22]: inactive
COc1ccc2c(/C(=N/S(=O)(=O)C(F)(F)F)N(C)CC(=O)O)cccc2c1C(F)(F)F	–	–	–	–	71	36	inhibition [23]: 94%; inhibition [24]: 69%; inhibition [25]: inactive; inhibition [26]: inactive
CCCOC(=O)N(CC(=O)O)C(=O)c1cccc2c(C(F)(F)F)c(OC)ccc12	90	81	62	–	–	–	inhibition [31]: inactive; inhibition [11]: inactive; inhibition [32]: inactive

Now from value to molecule, other results behind:

inhibition [1] [%]	inhibition [8] [%]	SMILES	Inhibition [4] [%]	Inhibition [5] [%]	Inhibition [9] [%]	Inhibition [16] [%]	other results
86	57	COc1ccc2c(C(=O)N(C)CC(=O)O)cccc2c1C(F)(F)F	74	27	89	–	inhibition in vivo at 75 mg/kg/day [2]: 27%; inhibition in vivo at 25 mg/kg/day [3]: 33%; inhibition [6]: inactive; inhibition in vivo at 75 mg/kg/day [7]: 56%
3	–	COc1ccc2c(C(=O)N(CC(=O)O)C(=O)N(C)C)cccc2c1C(F)(F)F	34	–	–	–	inhibition [10]: inactive; inhibition [11]: inactive; inhibition in vivo at 100 mg/kg/day [12]: 21%
45	10	O=C1NC(=O)[C@@]2(CCOc3ccc(F)cc32)N1 [SORBINIL]	96	27	–	74	inhibition in vivo at 4 mg/kg/day [18]: 69%; inhibition in vivo at 4 mg/kg/day [19]: 55%
98	81	CCOC(=O)N(CC(=O)O)C(=O)c1cccc2c(C(F)(F)F)c(OC)ccc12	88	51	–	–	inhibition in vivo at 57 mg/kg/day [27]: 70%; inhibition in vivo at 97 mg/kg/day [28]: 83%; inhibition in vivo at 57 mg/kg/day [29]: 56%; inhibition in vivo at 97 mg/kg/day [30]: 90%
